Activity calls are given as the source filed them. No cut-off for these calls is given here.
Key:
[1] = Subacute toxicity in ICR mouse assessed as mortality at 50 to 200 mg/kg, po qd administered for 10 days; assay type: organism-based; settings: in vivo, 240 h, dose 50-200 mg/kg, time 10 day
Outline: (§1)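 Male ICR mice (18–20 g), ten per group, received oral doses once daily for ten days, with a control group alongside. Body weight, food intake and behaviour were observed daily. Animals were fasted before dissection, and heart, liver, spleen, lung, kidney and administration site were collected for organ weight and histology.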

[2] = Subacute toxicity in ICR mouse assessed as change in lung histology at 50 to 200 mg/kg, po qd administered for 10 days; assay type: organism-based; settings: in vivo, 240 h, dose 50-200 mg/kg, time 10 day; outline: as §1
SARS-CoV-2 [3] = assay: Antiviral activity against SARS-CoV-2 infected in African green monkey Vero E6 cells assessed as inhibition of viral replication at 1 uM incubated for 24 hrs by IFA assay relative to control; assay type: functional; settings: Severe acute respiratory syndrome coronavirus 2, Vero C1008
[4] = Oral bioavailability in ICR mouse at 30 mg/kg measured upto 24 hrs by LC-MS/MS analysis; assay type: ADME, organism-based; settings: in vivo
Outline: (§2)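 Male-unspecified ICR (CD-1) mice, N = 3 per group, were fasted 12 h. Compound in DMSO/0.5% HMPC (5/95, v/v) was given orally at 30 mg/kg or intravenously at 2.5 mg/kg. Femoral-vein blood was drawn at 0.25, 0.5, 1, 2, 4, 8 and 24 h, and serum analyte levels were measured by LC-MS/MS.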

[5] = Subacute toxicity in ICR mouse assessed as change in heart histology at 50 to 200 mg/kg, po qd administered for 10 days; assay type: organism-based; settings: in vivo, 240 h, dose 50-200 mg/kg, time 10 day; outline: as §1
Vero C1008 [6] = assay: Downregulation of BECN1 level in African green monkey Vero E6 cells at 10 uM measured after 16 hrs by Western blotting analysis; assay type: functional, cell-based; settings: Chlorocebus sabaeus
Outline: (§3)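 Vero-E6 cells in DMEM with 10% FBS were cultured overnight at 37 °C, 5% CO2, then treated with a concentration series for 16 h. Lysates were made in RIPA on ice and equalised for protein by BCA. Blots were probed for SKP2 or Beclin-1 plus β-actin and detected by ECL. The band-intensity ratio to β-actin was normalised to DMSO control.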

Vero C1008 [7] = assay: Downregulation of SKP2 level in African green monkey Vero E6 cells at 0.3 to 10 uM measured after 16 hrs by Western blotting analysis; assay type: functional, cell-based; settings: Chlorocebus sabaeus, dose 0.3-10 µM; outline: as §3
[8] = Subacute toxicity in ICR mouse assessed as change in body weight at 50 to 200 mg/kg, po qd administered for 10 days; assay type: organism-based; settings: in vivo, 240 h, dose 50-200 mg/kg, time 10 day; outline: as §1
Vero C1008 [9] = assay: Downregulation of BECN1 level in African green monkey Vero E6 cells at 1 to 3 uM measured after 16 hrs by Western blotting analysis; assay type: functional, cell-based; settings: Chlorocebus sabaeus, dose 1-3 µM; outline: as §3
[10] = Observed AUC (0 to infinity) in ICR mouse at 2.5 mg/kg, iv measured upto 24 hrs by LC-MS/MS analysis; assay type: ADME, organism-based; set-up: dose 2.5 mg/kg, time < 24 hrs, route iv; settings: in vivo, 24 h; outline: as §2
[11] = Observed AUC (0 to infinity) in ICR mouse at 30 mg/kg, po measured upto 24 hrs by LC-MS/MS analysis; assay type: ADME, organism-based; set-up: dose 30 mg/kg, time < 24 hrs, route po; settings: in vivo; outline: as §2
Vero C1008 [12] = assay: Cytotoxicity against African green monkey Vero E6 cells assessed as reduction in cell viability measured after 48 hrs by CCK-8 assay; assay type: toxicity, cell-based; settings: chlorocebus sabaeus, vero c1008, 48 h
[13] = Half life in ICR mouse at 2.5 mg/kg, iv measured upto 24 hrs by LC-MS/MS analysis; assay type: ADME, organism-based; settings: in vivo, iv, 2.5 mg/kg, 24 h; outline: as §2
[14] = Subacute toxicity in ICR mouse assessed as change in liver histology at 50 to 200 mg/kg, po qd administered for 10 days; assay type: organism-based; settings: in vivo, 240 h, dose 50-200 mg/kg, time 10 day; outline: as §1
[15] = Half life in ICR mouse at 30 mg/kg, po measured upto 24 hrs by LC-MS/MS analysis; assay type: ADME, organism-based; settings: in vivo; outline: as §2
[16] = Subacute toxicity in ICR mouse assessed as change in kidney histology at 50 to 200 mg/kg, po qd administered for 10 days; assay type: organism-based; settings: in vivo, 240 h, dose 50-200 mg/kg, time 10 day; outline: as §1
[17] = Cmax in ICR mouse at 30 mg/kg, po measured upto 24 hrs by LC-MS/MS analysis; assay type: ADME, organism-based; set-up: dose 30 mg/kg, time < 24 hrs, route po; settings: in vivo; outline: as §2
[18] = AUClast in ICR mouse at 2.5 mg/kg, iv measured upto 24 hrs by LC-MS/MS analysis; assay type: ADME, organism-based; set-up: dose 2.5 mg/kg, time < 24 hrs, route iv; settings: in vivo, 24 h; outline: as §2
[19] = Observed MRT (0 to infinity) in ICR mouse at 2.5 mg/kg, iv measured upto 24 hrs by LC-MS/MS analysis; assay type: ADME, organism-based; settings: in vivo, iv, 2.5 mg/kg, 24 h; outline: as §2
[20] = AUClast in ICR mouse at 30 mg/kg, po measured upto 24 hrs by LC-MS/MS analysis; assay type: ADME, organism-based; set-up: dose 30 mg/kg, time < 24 hrs, route po; settings: in vivo; outline: as §2
[21] = Subacute toxicity in ICR mouse assessed as change in organ weight at 50 to 200 mg/kg, po qd administered for 10 days; assay type: organism-based; settings: in vivo, 240 h, dose 50-200 mg/kg, time 10 day; outline: as §1
[22] = Subacute toxicity in ICR mouse assessed as change in spleen histology at 50 to 200 mg/kg, po qd administered for 10 days; assay type: organism-based; settings: in vivo, 240 h, dose 50-200 mg/kg, time 10 day; outline: as §1
[23] = Observed MRT (0 to infinity) in ICR mouse at 30 mg/kg, po measured upto 24 hrs by LC-MS/MS analysis; assay type: ADME, organism-based; settings: in vivo; outline: as §2
[24] = Aqueous solubility of compound at 0.5 mg/mL in presence of acetonitrile by HPLC analysis; assay type: physicochemical; settings: buffer
Outline: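 Compound was suspended in water, vortexed vigorously and filtered through a 0.22 μm membrane. The filtrate was diluted 2-fold with 80% acetonitrile and analysed by reversed-phase amide HPLC. Concentration was read against a standard curve prepared from a 0.5 mg/mL solution in 80% acetonitrile. Single determination.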

SARS-CoV-2 [25] = assay: Antiviral activity against SARS-CoV-2 infected in African green monkey Vero E6 cells assessed as inhibition of viral replication incubated for 24 hrs by IFA assay; assay type: functional, organism-based; settings: Severe acute respiratory syndrome coronavirus 2, Vero C1008, 24 h
[26] = Selectivity index, ratio of CC50 for cytotoxicity against African green monkey Vero E6 to EC50 for antiviral activity against SARS-CoV-2 infected in African green monkey Vero E6 cells; assay type: toxicity, cell-based, Vero C1008; settings: read-out: Ratio CC50/EC50

SMILES: O=C(Nc1ccc(OC(F)(F)F)cc1)c1cc(Cl)c(F)cc1O
- Activity [1]: Non-Toxic
- Activity [2]: Non-Toxic
- inhibition at 1 µM (SARS-CoV-2 [3]): 91%
- bioavailability [4]: 12.7%
- Activity [5]: Non-Toxic
- Activity (Vero C1008 [6]): Active
- Activity (Vero C1008 [7]): Active
- Activity [8]: Non-Toxic
- Activity (Vero C1008 [9]): Active
- AUC [10]: 3678 ng·h/mL
- AUC [11]: 5579 ng·h/mL
- CC50 (Vero C1008 [12]): 4730 nM
- t1/2 [13]: 4.6 h
- Activity [14]: Non-Toxic
- t1/2 [15]: 3.33 h
- Activity [16]: Non-Toxic
- Cmax [17]: 2376 ng/mL
- AUClast [18]: 3646 ng·h/mL
- MRT [19]: 1.94 h
- AUClast [20]: 5547 ng·h/mL
- Activity [21]: Non-Toxic
- Activity [22]: Non-Toxic
- MRT [23]: 4.41 h
- solubility [24]: 0.1 µg/mL
- EC50 (SARS-CoV-2 [25]): 1000 nM
- selectivity ratio [26]: 4.73
